# Test results as given in ChEMBL document CHEMBL1125596, “3-Alkyl-4-aminobutyric acids: the first class of anticonvulsant agents that activates L-glutamic acid decarboxylase” (1991).
# Experiments:
# [1] = Tested for activation of Glutamate decarboxylase; the ratio of Vmax in the presence of activators to the Vmax in the absence of activators at a concentration of 250 uM.
# Outline: (§1)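 Purified GAD (57 µg; sp act. 7.8 nmol/min·mg), 50 mM potassium phosphate pH 7.2, 37 °C, 60 min. Substrate L-glutamate 0.5–0.10 mM spiked with [1-14C]-L-glutamate. Activator at 2.5–0.05 mM. Reaction quenched with 6 M H2SO4; released 14CO2 trapped in KOH center well and counted. Vmax taken from 1/dpm vs 1/[glutamate] plots. Activation is Vmax(+activator)/Vmax(none) ×100%.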
# [2] = Compound was tested for anticonvulsant activity in Mice by iv administration at the dose of 100 mg/kg.; type: functional, Mus musculus
# Outline: (§2)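 Male CF-1 mice (20-28 g), compound given iv. 120 min later, low-intensity corneal electroshock (17 mA base-to-peak sinusoidal, 0.2 s). Protection was scored as prevention of hindlimb tonic extensor seizure and reported as number protected/number tested.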
# [3] = Tested for activation of Glutamate decarboxylase; the ratio of Vmax in the presence of activators to the Vmax in the absence of activators at a concentration of 2.5 mM.; outline: as §1
# [4] = Tested for activation of Glutamate decarboxylase; the ratio of Vmax in the presence of activators to the Vmax in the absence of activators at a concentration of 1.0 mM.; outline: as §1
# [5] = Compound was tested for anticonvulsant activity in Mice by iv administration at the dose of 100 mg/kg; 0/10; type: functional, Mus musculus; outline: as §2
# [6] = Compound was tested for anticonvulsant activity in Mice by iv administration at the dose of 100 mg/kg; 6/10; type: functional, Mus musculus; outline: as §2
# [7] = Compound was tested for anticonvulsant activity in Mice by iv administration at the dose of 100 mg/kg; 5/10; type: functional, Mus musculus; outline: as §2
# [8] = Compound was tested for activation of Glutamate decarboxylase which is the ratio of Vmax in the presence of activators to the Vmax in the absence of activators at a concentration of 500 uM.; outline: as §1
# [9] = Compound was tested for activation of Glutamate decarboxylase which is the ratio of Vmax in the presence of activators to the Vmax in the absence of activators at a concentration of 100 uM.; outline: as §1
# [10] = Compound was tested for anticonvulsant activity in Mice by iv administration at the dose of 14.4 mg/kg; 9/10; type: functional, Mus musculus; outline: as §2
# [11] = Compound was tested for anticonvulsant activity in Mice by iv administration at the dose of 100 mg/kg; 2/10; type: functional, Mus musculus; outline: as §2
# [12] = Compound was tested for activation of Glutamate decarboxylase which is the ratio of Vmax in the presence of activators to the Vmax in the absence of activators at a concentration of 50 uM.; outline: as §1
# [13] = Compound was tested for anticonvulsant activity in Mice by iv administration at the dose of 100 mg/kg; 4/10; type: functional, Mus musculus; outline: as §2
# [14] = Compound was tested for anticonvulsant activity in Mice by iv administration at the dose of 30 mg/kg; 2/10; type: functional, Mus musculus; outline: as §2
# [15] = Compound was tested for anticonvulsant activity in Mice by iv administration at the dose of 100 mg/kg; 3/5; type: functional, Mus musculus; outline: as §2
# [16] = Compound was tested for anticonvulsant activity in Mice by iv administration at the dose of 100 mg/kg; type: functional, Mus musculus; outline: as §2
Compound,Activity [1],Activity [3],Activity [4],other results
CC(C)(CN)CC(=O)O,109,174,125,No. of animals protected [2]: 8
C[C@H](CN)CC(=O)O,103,170,118,No. of animals protected [2]: 5
CCC(CN)CC(=O)O (stereo not drawn),108,172,128,No. of animals protected [2]: 5
CC(C)CCC(CN)CC(=O)O (stereo not drawn),109,142,118,No. of animals protected [5]: 0
CC(C)C(CN)CC(=O)O (stereo not drawn),104,140,108,No. of animals protected [6]: 6
CC(C)(C)C(CN)CC(=O)O (stereo not drawn),,295,174,No. of animals protected [7]: 5; Activity [8]: 147; Activity [9]: 117
CC(C)CC(CN)CC(=O)O (stereo not drawn),109,,,No. of animals protected [10]: 9
CCCC(CCC)C(=O)O,,207,138,Activity [8]: 124; Activity [9]: 115
CCCCC(CN)CC(=O)O (stereo not drawn),105,178,117,No. of animals protected [11]: 2
CC(CN)CC(=O)O (stereo not drawn),128,239,168,No. of animals protected [2]: 3; Activity [8]: 142; Activity [9]: 118; Activity [12]: 107
NCC(CC(=O)O)C1CCCCC1 (stereo not drawn),100,125,100,
NCC1(CC(=O)O)CCCCC1,105,178,145,
CC(C)(C)CC(CN)CC(=O)O (stereo not drawn),130,279,181,No. of animals protected [13]: 4
CCC(C)C(CN)CC(=O)O (stereo not drawn),105,169,119,No. of animals protected [14]: 2
CCCC(CN)CC(=O)O (stereo not drawn),105,156,112,No. of animals protected [15]: 3
C[C@@H](CN)CC(=O)O,,327,202,Activity [8]: 185; Activity [9]: 128; No. of animals protected [16]: 5
CCCCCNCC(N)=O,126,230,170,
